In the library only some 3.7% were active in any assay of this set; here they are far more common.
KCNQ1 inh: inhibitors of human KCNQ1 potassium channel. P51787. CHO-K1 KCNQ1, FluxOR thallium flux fluorescence; stronger effect = higher value. B-score at 10 µM. 310,000 tested, 1.3% active. AID 2642;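 active = compounds whose thallium flux B-score, printed positive for inhibition, exceeds three library SD while starting fluorescence stays within three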;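 note: channel opened by potassium depolarization with thallium stimulus after 20 min compound exposure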
hERG protect: compounds protecting human hERG from proarrhythmic drug block | CHO-hERG, FluxOR thallium flux, dofetilide IC70 present | activation (rescue from dofetilide block), less the hit threshold, % at 10 µM | 310,000 tested, 0.51% active;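 active = activation above the mean of controls blocked by dofetilide plus 5 SD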;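 note: thallium influx through hERG after potassium depolarization seen as dye fluorescence rise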
Kir21 inh: Kir2.1 (mouse) channel inhibition | B-score at 10 µM | 310,000 tested, 0.85% active | HEK293-Kir2.1, FluxOR thallium flux fluorescence; stronger effect = lower value | P35561;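 active = fluorescence ratio B-score at or below minus 3 SD of library scores, with starting-brightness B-score within 2 SD, cut at about -4.2 in these data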;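 note: channel flux triggered by added potassium and thallium sulfate stimulus; B-score of peak minus minimum fluorescence over baseline after thallium stimulus; more negative B-score means stronger Kir2.1 block with less thallium influx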
KCNQ1 pot: potentiates or activates the human KCNQ1 potassium channel; CHO-K1 KCNQ1, thallium flux FluxOR fluorescence; stronger effect = higher value; B-score at 10 µM; 310,000 tested, 0.35% active; AID 2648;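 active = fluorescence ratio B-score, a plate-corrected score, at least three library SD, with initial intensity B-score within 5 SD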
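Doses: Single concentration per compound, DMSO matched to controls | Test system: KCNQ1-transfected CHO-K1 cells | Timing: 90 min dye loading and 20 min compound exposure, both at room temperature | Measured by: Kinetic FluxOR thallium fluorescence, 10-s 1-Hz baseline, 110-s post-stimulus read | Medium: Assay buffer with matched DMSO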
KCNK9 inh: blocks the human KCNK9 two-pore domain potassium channel. Q9NPC2. HEK293 KCNK9, FluxOR thallium flux fluorescence; stronger effect = lower value. 310,000 tested, 1.2% active. B-score at 10 µM;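 active = ratio B-score over 3 SD below the library mean, with starting fluorescence within 5 SD of its mean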;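 note: negative B-score means less thallium flux so channel inhibition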
KCNK3 inh: human KCNK3 channel inhibition, primary screen; O14649; B-score at 10 µM; CHO-KCNK3 thallium flux, FluxOR fluorescence; stronger effect = lower value; 340,000 tested, 0.84% active; AID 602410;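 active = B-score under library mean minus 4 SD, starting fluorescence ratio at most library mean plus 5 SD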;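 note: more negative B-score means stronger inhibition of thallium flux through KCNK3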
Target sequence (O14649 whole entry, looked up): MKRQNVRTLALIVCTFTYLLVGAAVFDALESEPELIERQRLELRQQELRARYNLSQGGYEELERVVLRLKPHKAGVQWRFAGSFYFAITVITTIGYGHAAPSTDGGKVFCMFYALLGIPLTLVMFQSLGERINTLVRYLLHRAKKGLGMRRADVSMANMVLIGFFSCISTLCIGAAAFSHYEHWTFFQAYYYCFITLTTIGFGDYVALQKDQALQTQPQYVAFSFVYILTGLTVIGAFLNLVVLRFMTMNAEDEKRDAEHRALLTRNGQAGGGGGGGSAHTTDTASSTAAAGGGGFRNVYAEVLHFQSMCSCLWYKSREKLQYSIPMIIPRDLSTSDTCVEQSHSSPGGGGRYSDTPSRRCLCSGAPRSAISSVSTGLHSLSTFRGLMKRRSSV
KCNK3 inh conf: human KCNK3 channel inhibition, confirmation assay. 2,400 tested, 99% active. shares compounds with KCNK3 inh. ratio percent of control, % at 10 µM. CHO-KCNK3 thallium flux, FluxOR fluorescence; 0% buffer, 100% carvedilol maximal block;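 active = ratio percent of control, averaged over triplicates, above buffer control mean plus 5 SD, cut at about 64% in these data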;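 note: ratio is the fluorescence rise from min to max over baseline after thallium stimulus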
KCNK3 uninduced: activity in cells without induced KCNK3 expression; non-induced KCNK3 parental cells, FluxOR thallium flux; stronger effect = lower value; shares compounds with KCNK3 inh; 2,400 tested, 40% active; thallium flux ratio (lower = more inhibition) at 10 µM;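 active = thallium flux ratio, averaged over three wells, more than 5 SD below the buffer control mean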;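 note: host cells are CHO cells without KCNK3 induction; ratio is peak minus trough fluorescence over baseline then normalized to buffer controls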
* hit, by the source's call; i = inactive; . = no result shown.

SMILES | KCNQ1 inh | hERG protect | Kir21 inh | KCNQ1 pot | KCNK9 inh | KCNK3 inh | KCNK3 inh conf | KCNK3 uninduced
COc1ccc(CCN(C)CC(O)COC(c2ccc(F)cc2)c2ccc(F)cc2)cc1OC (centres undefined) | i | -16.7 | -3.45 | i | i | i | . | .
CCN(CC)c1ccc(S(=O)(=O)N2CCOCC2)cc1NC(=O)COC(=O)/C=C/c1ccco1 | . | . | . | . | . | i | . | .
CN(CC(=O)Nc1ccc(F)cc1Cl)Cc1cccs1 | i | -5.0 | 0.3 | i | i | -9.55* | 84.7* | i
Cc1cccc(Sc2c(C=O)c3ccccc3n2C)c1 | i | -6.1 | -0.87 | i | i | -10.2* | 110.3* | 0.136*
COCCn1c(SCc2cccc(F)c2)nc2cc(C(=O)OC)ccc2c1=O | i | -4.2 | -1.18 | i | i | -9* | 107.3* | i
Cc1ccccc1Oc1ccc2c(c1)[C@@H]1C[C@H]3[C@@H](C(=O)N1CC2)[C@H](C)ON3C | . | . | . | . | . | i | . | .
c1ccc(SCc2cc(-c3ccccc3)no2)cc1 | i | -8.7 | -0.85 | i | i | -10.2* | 99.7* | i
CN1CCc2c(sc3c2C(=O)NC(c2ccccc2)N3)C1 (centres undefined) | i | -3.0 | -0.44 | i | i | i | . | .
O=C(c1cc2c(ccc3ccccc32)o1)N1CCCCC1 | i | -0.9 | 0.92 | i | i | -9.12* | 83.7* | i
Cc1cccn2c(=O)c(/C=C(\C#N)S(=O)(=O)c3ccccc3)c(N3CCN(Cc4ccccc4)CC3)nc12 | i | -16.8 | -1.44 | i | i | -10.2* | 107.7* | i
O=C(Cc1ccccc1)Nc1cccc(-c2nc3ncccc3o2)c1 | i | -2.3 | -1.52 | i | i | -10.3* | 64.3* | i
COC(=O)c1c(C)[nH]c(C(=O)C(C)OC(=O)C2CC2)c1C (centres undefined) | . | . | . | . | . | i | . | .
CCOC(=O)CNC(=S)N(Cc1ccco1)Cc1ccccc1Cl | i | -7.2 | -0.32 | i | i | -10.2* | 124.3* | i
O=C(Nc1cccc(CNCCc2c[nH]c3ccccc23)c1)c1ccccc1Cl | i | -11.5 | -2.09 | i | i | i | . | .
O=C(N/N=C/c1c[nH]c2ccccc12)c1ccn(Cc2ccc(Cl)cc2Cl)n1 | i | -6.4 | -0.37 | i | i | -9.3* | 106.3* | 0.15*
COC(=O)c1cc(NC(=O)Cc2cccs2)cc(C(=O)OC)c1 | i | -2.3 | -0.9 | i | i | i | . | .
CCOc1cc(CNc2ccccc2)cc(Br)c1OCc1ccc(F)cc1 | i | -9.6 | 0.38 | i | i | -8.76* | 84.3* | 0.159*
O=C(Cc1cccs1)NNC(=S)NCc1ccc(Cl)cc1 | i | -5.9 | -2.41 | i | -7.7* | -11.2* | 77.3* | i
NC(N)=N/N=C/c1cc([N+](=O)[O-])ccc1O | i | -5.5 | 1.4 | i | i | i | . | .
Clc1ccc(/C=C\c2nccc3c2[nH]c2ccccc23)cc1 | i | -19.3 | 1.58 | i | i | i | . | .
O=C(CSc1nnc(-c2ccccc2F)n1C1CC1)NCc1ccco1 | . | . | . | . | . | i | . | .
Cc1ccc(CN2CCCN(Cc3ccc(F)cc3Cl)S2(=O)=O)cc1 | i | -5.2 | 0.96 | i | i | i | . | .
CC1CCN(S(=O)(=O)c2ccc3ncn(CC(=O)N(C)Cc4ccccc4)c(=O)c3c2)CC1 | i | -2.1 | -0.02 | i | i | -12.6* | 72.3* | i
CCOC(=O)c1c(NC(=O)CSc2nnc(CNc3ccc(Cl)cc3)o2)sc(C)c1C | i | -11.8 | -0.17 | i | i | -9.55* | 90.0* | i
Cc1ccccc1Nc1nc(N)nc(-c2oc3ccccc3c2C)n1 | i | -15.4 | 0.19 | i | -13.7* | -10.2* | 116.7* | 0.158*
SMILES | KCNQ1 inh | hERG protect | Kir21 inh | KCNQ1 pot | KCNK9 inh | KCNK3 inh | KCNK3 inh conf | KCNK3 uninduced
Cc1cccc2cc(CN(Cc3ccco3)C(=O)c3ccncc3)c(=O)[nH]c12 | i | -15.8 | 2.16 | i | i | -22* | 63.0* | i
Cn1nc(-c2ccccc2)c(C(O)c2ccccc2C(F)(F)F)c1Cl (centres undefined) | i | -13.6 | -1.31 | i | i | i | . | .
CC1Cc2ccccc2N1S(=O)(=O)c1cccs1 (centres undefined) | i | -15.2 | -2.72 | i | i | -9.41* | 123.7* | 0.131*
Cc1ccc(C(=O)Nc2ccc(Br)c(C(F)(F)F)c2)cc1 | i | -21.8 | -0.52 | i | i | -9.26* | 119.7* | i
C=C(C)CN(CC)C(=O)CN1C(=O)NC(C)(c2ccc3ccccc3c2)C1=O (centres undefined) | i | -2.2 | -0.45 | i | i | i | . | .
COc1ccccc1NS(=O)(=O)c1cccc(NC(=O)c2sc3ccccc3c2Cl)c1 | i | -11.6 | 0.85 | i | i | -9.12* | 95.7* | i
Cn1c(C(=O)OCC(=O)NCc2ccc(F)cc2)cc2occc21 | i | -9.8 | 1.46 | i | i | i | . | .
O=S(=O)(c1ccccc1)N1CCN(c2ccnc3cc(Cl)ccc23)CC1 | i | -16.1 | -0.16 | i | i | -9.25* | 98.0* | i
CS(=O)(=O)c1ccc2nc(NC(=O)CCNC(=O)c3ccccc3Cl)sc2c1 | . | . | . | . | . | i | . | .
CN1C(=O)CSC1=Nc1cccc(Cl)c1 | i | -3.4 | 0 | i | i | i | . | .
Nc1nnc(CSCc2ccc(Cl)cc2Cl)s1 | i | -4.2 | -0.71 | i | i | i | . | .
CCOC(=O)c1c(NC(=O)C2COc3ccccc3O2)sc(C)c1C (centres undefined) | i | -5.3 | -0.91 | i | i | -8.82* | 107.3* | 0.141*
Cc1cc(C)c2c3c(c(-c4ccccc4)n2n1)c(=O)n(C)c(=O)n3C | . | . | . | . | . | i | . | .
COc1cc2c(cc1OC)C(c1ccccc1)N(C(=O)c1ccco1)CC2 (centres undefined) | i | -12.6 | -0.86 | i | i | -10.7* | 96.7* | i
NC(=O)Cn1c(S(=O)(=O)Cc2ccccc2)nc2ccccc21 | i | -3.6 | 1.06 | i | i | i | . | .
CCCN(CCC)C(=O)c1cc(S(=O)(=O)N2CCCCC2)c[nH]1 | i | -13.5 | 1.26 | i | i | i | . | .

Screening results as filed in PubChem BioAssay.
